ChEMBL document CHEMBL1137342 (J Med Chem, 2006)

How the values were obtained:
[1] = biological target: D(2) dopamine receptor (Rattus norvegicus) (UniProt P61169); assay: Intrinsic activity at rat dopamine D2L receptor expressed in HEK293 cells assessed as inhibition of forskolin-stimulated cAMP production relative to dopamine; type: functional, cell-based
Summary of the method: (§1)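 HEK293 cells stably expressing rat D2L, grown in DMEM with 5% fetal clone serum, 5% bovine calf serum and puromycin. Confluent monolayers were treated with ligands diluted in EBSS buffer (pH 7.4) with 5 µM forskolin and 500 µM IBMX. The reaction was stopped with 3% TCA. cAMP was measured in duplicate by [3H]cAMP competition with adrenal binding protein (2-3 h, 4 °C).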

D(1A) dopamine receptor [2] = biological target: D(1A) dopamine receptor (Homo sapiens, UniProt P21728); assay: Activity at human dopamine D1 receptor expressed in HEK293 cells assessed as stimulation of cAMP production; type: functional, cell-based
D(1A) dopamine receptor [3] = biological target: D(1A) dopamine receptor (Sus scrofa, UniProt P50130); assay: Displacement of [3H]SCH-23390 from dopamine D1-like receptor in porcine striata homogenate
D(2) dopamine receptor [4] = biological target: D(2) dopamine receptor (Rattus norvegicus, UniProt P61169); assay: Activity at rat dopamine D2L receptor expressed in HEK293 cells assessed as inhibition of forskolin-stimulated cAMP production; type: functional, cell-based; summary of the method: as §1
D(4) dopamine receptor [5] = biological target: T1, D(4) dopamine receptor (Homo sapiens, UniProt P21917); type: functional, cell-based, HEK293
T1 sequence (P21917 whole entry): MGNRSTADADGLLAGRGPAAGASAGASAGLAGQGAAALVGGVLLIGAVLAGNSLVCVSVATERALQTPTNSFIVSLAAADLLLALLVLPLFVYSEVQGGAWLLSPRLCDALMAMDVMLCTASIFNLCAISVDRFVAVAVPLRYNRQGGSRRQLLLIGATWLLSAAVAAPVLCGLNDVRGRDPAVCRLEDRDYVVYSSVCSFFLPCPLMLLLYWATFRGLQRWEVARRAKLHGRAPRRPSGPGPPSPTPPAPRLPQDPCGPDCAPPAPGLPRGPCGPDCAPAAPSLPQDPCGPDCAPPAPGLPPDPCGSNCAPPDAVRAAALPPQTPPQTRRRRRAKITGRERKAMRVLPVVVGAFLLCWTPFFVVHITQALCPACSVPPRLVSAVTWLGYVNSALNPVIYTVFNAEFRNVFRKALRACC

D(3) dopamine receptor = D(3) dopamine receptor (Homo sapiens, UniProt P35462); assay: Binding affinity to human cloned dopamine D3 receptor
D(4) dopamine receptor [6] = biological target: T1, D(4) dopamine receptor; assay: Binding affinity to human cloned dopamine D4 receptor
D(1B) dopamine receptor = D(1B) dopamine receptor (Homo sapiens, UniProt P21918); assay: Binding affinity to human cloned dopamine D5 receptor
[7] = biological target: T2, Alpha-2C adrenergic receptor (Homo sapiens, UniProt P18825); assay: Binding affinity to human cloned adrenergic alpha 2C receptor receptor
T2 sequence (P18825 whole entry): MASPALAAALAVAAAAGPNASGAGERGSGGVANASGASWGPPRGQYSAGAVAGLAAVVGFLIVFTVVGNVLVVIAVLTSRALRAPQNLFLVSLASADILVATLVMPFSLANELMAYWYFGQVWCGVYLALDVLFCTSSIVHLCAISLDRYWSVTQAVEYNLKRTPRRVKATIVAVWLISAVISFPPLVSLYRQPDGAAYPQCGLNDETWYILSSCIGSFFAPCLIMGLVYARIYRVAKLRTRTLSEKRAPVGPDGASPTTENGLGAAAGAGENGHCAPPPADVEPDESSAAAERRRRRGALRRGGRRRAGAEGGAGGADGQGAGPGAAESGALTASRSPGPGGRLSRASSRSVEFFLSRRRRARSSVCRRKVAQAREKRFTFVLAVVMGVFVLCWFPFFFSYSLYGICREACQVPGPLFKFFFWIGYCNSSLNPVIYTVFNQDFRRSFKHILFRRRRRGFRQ

[8] = biological target: T3, Alpha-2B adrenergic receptor (Homo sapiens, UniProt P18089); assay: Binding affinity to human cloned adrenergic alpha 2B receptor receptor
T3 sequence (P18089 whole entry): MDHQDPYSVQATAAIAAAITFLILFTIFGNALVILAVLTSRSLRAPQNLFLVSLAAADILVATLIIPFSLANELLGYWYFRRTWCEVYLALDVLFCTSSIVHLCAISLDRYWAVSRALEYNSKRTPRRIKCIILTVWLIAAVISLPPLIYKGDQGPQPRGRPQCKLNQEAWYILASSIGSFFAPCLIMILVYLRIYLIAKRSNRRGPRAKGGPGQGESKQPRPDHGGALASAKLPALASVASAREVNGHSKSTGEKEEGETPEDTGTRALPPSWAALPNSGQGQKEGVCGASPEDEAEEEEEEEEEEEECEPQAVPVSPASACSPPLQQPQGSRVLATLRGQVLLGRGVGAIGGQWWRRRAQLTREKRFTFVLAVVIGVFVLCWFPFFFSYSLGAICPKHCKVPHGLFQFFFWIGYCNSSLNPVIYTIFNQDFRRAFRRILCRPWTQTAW

[9] = biological target: T4, Alpha-2A adrenergic receptor (Homo sapiens, UniProt P08913); assay: Binding affinity to human cloned adrenergic alpha 2A receptor
T4 sequence (P08913 whole entry): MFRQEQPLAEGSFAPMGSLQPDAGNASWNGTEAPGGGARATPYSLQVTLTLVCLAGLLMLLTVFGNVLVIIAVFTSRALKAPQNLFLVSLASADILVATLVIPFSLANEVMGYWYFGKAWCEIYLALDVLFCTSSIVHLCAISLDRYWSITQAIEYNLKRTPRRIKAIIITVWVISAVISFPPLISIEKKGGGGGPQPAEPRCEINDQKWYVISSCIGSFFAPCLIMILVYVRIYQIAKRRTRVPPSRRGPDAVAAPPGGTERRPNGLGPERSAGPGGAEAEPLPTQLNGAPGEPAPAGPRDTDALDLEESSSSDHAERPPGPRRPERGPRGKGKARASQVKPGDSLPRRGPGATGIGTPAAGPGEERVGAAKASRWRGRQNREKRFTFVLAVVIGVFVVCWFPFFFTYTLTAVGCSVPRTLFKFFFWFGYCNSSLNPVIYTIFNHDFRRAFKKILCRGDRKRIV

D(2) dopamine receptor [10] = biological target: D(2) dopamine receptor (Homo sapiens, UniProt P14416); assay: Binding affinity to human cloned dopamine D2 receptor
Chain of D(2) dopamine receptor (Homo sapiens, UniProt P14416) (P14416 whole entry): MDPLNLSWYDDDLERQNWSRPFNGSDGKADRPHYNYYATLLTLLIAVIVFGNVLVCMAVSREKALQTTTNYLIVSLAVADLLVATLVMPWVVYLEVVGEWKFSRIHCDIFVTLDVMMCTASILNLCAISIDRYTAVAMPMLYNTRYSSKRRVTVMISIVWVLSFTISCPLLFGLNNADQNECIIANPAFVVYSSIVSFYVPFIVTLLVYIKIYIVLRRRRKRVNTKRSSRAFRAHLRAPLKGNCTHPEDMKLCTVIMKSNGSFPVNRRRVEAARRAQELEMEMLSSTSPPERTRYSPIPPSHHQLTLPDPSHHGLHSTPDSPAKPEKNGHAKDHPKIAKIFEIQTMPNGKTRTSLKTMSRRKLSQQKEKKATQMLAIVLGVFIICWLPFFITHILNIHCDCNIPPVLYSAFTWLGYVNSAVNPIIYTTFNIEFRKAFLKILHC

Chain of D(2) dopamine receptor (Rattus norvegicus) (P61169 whole entry): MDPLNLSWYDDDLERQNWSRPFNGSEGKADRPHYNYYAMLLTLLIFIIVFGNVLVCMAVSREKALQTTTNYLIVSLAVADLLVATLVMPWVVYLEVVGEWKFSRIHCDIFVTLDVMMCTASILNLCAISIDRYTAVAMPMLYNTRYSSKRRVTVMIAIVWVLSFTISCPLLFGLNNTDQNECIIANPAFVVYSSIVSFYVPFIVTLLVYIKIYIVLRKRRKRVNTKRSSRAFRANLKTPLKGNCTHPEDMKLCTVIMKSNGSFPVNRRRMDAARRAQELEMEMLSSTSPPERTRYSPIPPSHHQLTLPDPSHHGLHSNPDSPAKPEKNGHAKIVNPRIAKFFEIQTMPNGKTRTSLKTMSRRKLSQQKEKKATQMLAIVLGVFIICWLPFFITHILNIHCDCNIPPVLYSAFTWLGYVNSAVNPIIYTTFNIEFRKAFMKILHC
Chain of D(2) dopamine receptor (Rattus norvegicus, UniProt P61169) (P61169 whole entry): as above
Chain of D(1A) dopamine receptor (Sus scrofa, UniProt P50130) (P50130 whole entry): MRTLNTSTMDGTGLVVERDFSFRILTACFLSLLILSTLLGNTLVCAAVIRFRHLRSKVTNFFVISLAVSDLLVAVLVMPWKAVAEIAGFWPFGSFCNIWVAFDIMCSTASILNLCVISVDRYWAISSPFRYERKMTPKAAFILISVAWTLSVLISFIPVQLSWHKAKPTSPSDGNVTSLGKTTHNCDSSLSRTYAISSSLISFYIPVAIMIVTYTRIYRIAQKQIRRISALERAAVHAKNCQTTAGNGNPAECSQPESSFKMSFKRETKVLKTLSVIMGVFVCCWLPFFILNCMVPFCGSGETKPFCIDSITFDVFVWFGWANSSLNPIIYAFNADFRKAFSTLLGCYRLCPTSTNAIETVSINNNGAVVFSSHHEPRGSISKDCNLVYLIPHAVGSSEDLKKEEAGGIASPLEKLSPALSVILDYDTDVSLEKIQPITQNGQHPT
Chain of D(3) dopamine receptor (P35462 whole entry): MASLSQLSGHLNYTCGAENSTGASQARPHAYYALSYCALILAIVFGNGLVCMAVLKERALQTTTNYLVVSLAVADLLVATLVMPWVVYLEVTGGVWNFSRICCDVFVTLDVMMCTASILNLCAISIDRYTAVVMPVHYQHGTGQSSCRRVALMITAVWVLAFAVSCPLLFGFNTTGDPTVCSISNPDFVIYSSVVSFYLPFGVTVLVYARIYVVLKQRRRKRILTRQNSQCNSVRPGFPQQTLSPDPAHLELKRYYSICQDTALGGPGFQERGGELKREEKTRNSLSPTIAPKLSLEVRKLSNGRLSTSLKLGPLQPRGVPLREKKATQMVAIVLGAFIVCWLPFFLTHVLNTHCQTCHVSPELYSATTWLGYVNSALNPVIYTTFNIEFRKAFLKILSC
Chain of D(1A) dopamine receptor (Homo sapiens, UniProt P21728) (P21728 whole entry): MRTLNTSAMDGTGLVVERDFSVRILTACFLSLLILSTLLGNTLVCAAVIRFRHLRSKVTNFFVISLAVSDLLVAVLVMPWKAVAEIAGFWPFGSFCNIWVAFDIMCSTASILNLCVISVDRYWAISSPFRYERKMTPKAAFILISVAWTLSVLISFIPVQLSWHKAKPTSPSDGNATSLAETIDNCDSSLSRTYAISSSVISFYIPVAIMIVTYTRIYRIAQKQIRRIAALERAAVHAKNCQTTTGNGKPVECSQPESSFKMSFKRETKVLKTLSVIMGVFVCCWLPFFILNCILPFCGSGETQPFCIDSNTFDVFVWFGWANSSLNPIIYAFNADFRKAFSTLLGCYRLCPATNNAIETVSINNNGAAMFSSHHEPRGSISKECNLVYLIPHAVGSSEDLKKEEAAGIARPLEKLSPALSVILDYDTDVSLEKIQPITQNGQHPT
Chain of D(1B) dopamine receptor (P21918 whole entry): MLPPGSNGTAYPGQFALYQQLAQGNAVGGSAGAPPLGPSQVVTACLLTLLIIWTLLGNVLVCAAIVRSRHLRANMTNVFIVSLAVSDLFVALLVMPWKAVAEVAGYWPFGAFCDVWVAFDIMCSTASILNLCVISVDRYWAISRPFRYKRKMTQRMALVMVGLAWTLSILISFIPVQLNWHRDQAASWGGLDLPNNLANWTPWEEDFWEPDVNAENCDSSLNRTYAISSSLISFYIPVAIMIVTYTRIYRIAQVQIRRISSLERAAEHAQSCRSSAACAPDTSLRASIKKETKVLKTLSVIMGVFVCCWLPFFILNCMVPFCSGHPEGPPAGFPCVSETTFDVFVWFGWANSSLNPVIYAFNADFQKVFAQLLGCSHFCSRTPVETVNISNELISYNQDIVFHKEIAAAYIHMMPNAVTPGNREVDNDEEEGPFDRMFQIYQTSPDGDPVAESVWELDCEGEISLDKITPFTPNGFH

| Compound | Intrinsic activity [1] [%] | EC50 (D(2) dopamine receptor [4]) [nM] | EC50 (D(4) dopamine receptor [5]) [nM] | also measured |
| --- | --- | --- | --- | --- |
| CCCN1CCC[C@@H]2Cc3n[nH]cc3C[C@H]21 | 95 |  |  |  |
| NCCc1ccc(O)c(O)c1 | 100 |  |  |  |
| Oc1cc2c(cc1O)[C@H]1c3ccccc3CN[C@@H]1CC2 | 70 |  |  |  |
| CCCN1Cc2ccccc2C2c3cc(O)c(O)cc3OCC21 (racemic) | 92 | 1600 | 21 | EC50 (D(1A) dopamine receptor [2]): 1100 nM; Ki (D(1A) dopamine receptor [3]): 330 nM |
| Oc1cc2c(cc1O)C1c3ccccc3CNC1CO2 (racemic) [DOXANTHRINE] |  | > 10000 | 110 | Ki (D(3) dopamine receptor): 390 nM; Ki (D(4) dopamine receptor [6]): 90 nM; Ki (D(1B) dopamine receptor): 7 nM; Ki [7]: 2 nM; Ki [8]: 10 nM; Ki [9]: 180 nM; Ki (D(2) dopamine receptor [10]): 1910 nM |
| Oc1cc2c(cc1O)[C@@H]1c3ccccc3CN[C@H]1CO2 (single isomer, unassigned) |  | > 10000 | 230 |  |
| Oc1cc2c(cc1O)[C@H]1c3ccccc3CN[C@@H]1CO2 (single isomer, unassigned) |  | > 10000 | 95 |  |
